Data: ChEMBL document CHEMBL2163200, “Synthesis, biological evaluation, and structure-activity relationships of novel substituted N-phenyl ureidobenzenesulfonate derivatives blocking cell cycle progression in S-phase and inducing DNA double-strand breaks” (J Med Chem, 2012)
pIC50: −log10 of the molar value. Calls of active or inactive are those of the source. The rule behind the calls is not given here.

Assays:
Jurkat [1] = experiment: Cell cycle arrest in human Jurkat E6-1 cells assessed as accumulation at S phase at 26 uM after 24 hrs by FACS flow cytometry; assay type: functional
How it was run: (§1)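 Jurkat E6 T-lymphoblasts in RPMI 1640 with 10% FBS, 37 °C, 5% CO2. […] Chicken red blood cells were added as internal standard. Cells were fixed in ice-cold EtOH and stained with 1 μg/mL DAPI on ice for 1 h before flow cytometry of phase distribution. Vehicle control was 0.5% DMSO.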

Jurkat [2] = experiment: Cell cycle arrest in human Jurkat E6-1 cells assessed as accumulation at G2/M phase at 26 uM after 24 hrs by FACS flow cytometry; assay type: functional
How it was run: (§2)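 Jurkat E6 cells grown in RPMI 1640 with 10% FBS at 37 °C, 5% CO2. Compounds were serially diluted in medium starting 50% above the M21 IC50. 4.0 × 10^5 cells were exposed for 24 h, then washed and spiked with chicken red blood cells as internal standard. Cells were fixed in ice-cold ethanol, stained with 1 μg/mL DAPI on ice for 1 h, and phase distribution was read by flow cytometry. The control was 0.5% DMSO.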

HT-29 = experiment: Cytotoxicity against human HT-29 cells after 48 hrs by SRB assay; assay type: functional, cell-based; conditions: HT-29, 48 h
How it was run: (§3)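 NCI sulforhodamine B protocol. Cells were grown in high-glucose DMEM with 5% FBS and seeded per well at 4 × 10^3 (HT-29), 3.5 × 10^3 (M21) or 3 × 10^3 (MCF-7), then allowed 24 h to attach. Serial dilutions from 200 μM to 780 nM final were applied in DMSO <0.5% for 48 h. Cells were fixed with cold TCA (10% final) and stained with SRB, with absorbance read at 530–568 nm. Growth inhibition was computed against day-0 plates, giving the 50% inhibitory concentration. At least two experiments in triplicate, CV <10%.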

M21 [3] = experiment: Cytotoxicity against human M21 cells after 48 hrs by SRB assay; assay type: functional, cell-based; conditions: M21, 48 h; how it was run: as §3
MCF7 = experiment: Cytotoxicity against human MCF7 cells after 48 hrs by SRB assay; assay type: functional, cell-based; conditions: MCF7, 48 h; how it was run: as §3
Jurkat [4] = experiment: Cell cycle arrest in human Jurkat E6-1 cells assessed as accumulation at G0/G1 phase at 26 uM after 24 hrs by FACS flow cytometry; assay type: functional
How it was run: (§4)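 Jurkat E6 cells cultured in RPMI 1640 with 10% FBS at 37 °C, 5% CO2. Compounds serially diluted in medium, starting 50% above the M21 IC50. 4.0 × 10^5 cells were exposed for 24 h. Cells were washed with PBS, chicken red blood cells added as internal standard, and fixed in ice-cold EtOH. After 1 h on ice in PBS with 1 μg/mL DAPI, phase distribution was read by flow cytometry. DMSO-treated cells served as control.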

Jurkat [5] = experiment: Cell cycle arrest in human Jurkat E6-1 cells assessed as accumulation at S phase at 29 uM after 24 hrs by FACS flow cytometry; assay type: functional; how it was run: as §1
Jurkat [6] = experiment: Cell cycle arrest in human Jurkat E6-1 cells assessed as accumulation at G2/M phase at 29 uM after 24 hrs by FACS flow cytometry; assay type: functional; how it was run: as §2
Jurkat [7] = experiment: Cell cycle arrest in human Jurkat E6-1 cells assessed as accumulation at G0/G1 phase at 29 uM after 24 hrs by FACS flow cytometry; assay type: functional; how it was run: as §4
Jurkat [8] = experiment: Cell cycle arrest in human Jurkat E6-1 cells assessed as accumulation at S phase at 28 uM after 24 hrs by FACS flow cytometry; assay type: functional; how it was run: as §1
Jurkat [9] = experiment: Cell cycle arrest in human Jurkat E6-1 cells assessed as accumulation at G2/M phase at 28 uM after 24 hrs by FACS flow cytometry; assay type: functional; how it was run: as §2
Jurkat [10] = experiment: Cell cycle arrest in human Jurkat E6-1 cells assessed as accumulation at G0/G1 phase at 28 uM after 24 hrs by FACS flow cytometry; assay type: functional; how it was run: as §4
Jurkat [11] = experiment: Cell cycle arrest in human Jurkat E6-1 cells assessed as accumulation at S phase at 57 uM after 24 hrs by FACS flow cytometry; assay type: functional; how it was run: as §1
Jurkat [12] = experiment: Cell cycle arrest in human Jurkat E6-1 cells assessed as accumulation at G2/M phase at 57 uM after 24 hrs by FACS flow cytometry; assay type: functional; how it was run: as §2
Jurkat [13] = experiment: Cell cycle arrest in human Jurkat E6-1 cells assessed as accumulation at G0/G1 phase at 57 uM after 24 hrs by FACS flow cytometry; assay type: functional; how it was run: as §4
Jurkat [14] = experiment: Cell cycle arrest in human Jurkat E6-1 cells assessed as accumulation at S phase at 14 uM after 24 hrs by FACS flow cytometry; assay type: functional; how it was run: as §2
Jurkat [15] = experiment: Cell cycle arrest in human Jurkat E6-1 cells assessed as accumulation at G2/M phase at 14 uM after 24 hrs by FACS flow cytometry; assay type: functional; how it was run: as §4
Jurkat [16] = experiment: Cell cycle arrest in human Jurkat E6-1 cells assessed as accumulation at G0/G1 phase at 14 uM after 24 hrs by FACS flow cytometry; assay type: functional; how it was run: as §4
Jurkat [17] = experiment: Cell cycle arrest in human Jurkat E6-1 cells assessed as accumulation at S phase at 8.3 uM after 24 hrs by FACS flow cytometry; assay type: functional; how it was run: as §1
Jurkat [18] = experiment: Cell cycle arrest in human Jurkat E6-1 cells assessed as accumulation at G2/M phase at 8.3 uM after 24 hrs by FACS flow cytometry; assay type: functional; how it was run: as §2
M21 [19] = experiment: Induction of DNA damage response in human M21 cells assessed as phosphorylation of H2AX into gammaH2AX at IC50 after 24 hrs by DAPI staining-based immunofluorescence assay; assay type: functional, cell-based
How it was run: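 M21 cells (1 × 10^5) on fibronectin-coated coverslips, grown 24 h, then exposed to agent for 24 h at 37 °C; 0.5% DMSO control. Fixed with 3.7% formaldehyde and permeabilized with 0.1% saponin/3% BSA. Probed with mouse anti-H2AX pS139 antibody for 2 h at room temperature. Nuclei counterstained with DAPI; nuclear γH2AX foci viewed by epifluorescence microscopy.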

Jurkat [20] = experiment: Cell cycle arrest in human Jurkat E6-1 cells assessed as accumulation at G0/G1 phase at 8.3 uM after 24 hrs by FACS flow cytometry; assay type: functional; how it was run: as §4
Jurkat [21] = experiment: Cell cycle arrest in human Jurkat E6-1 cells assessed as accumulation at G0/G1 phase at 32 uM after 24 hrs by FACS flow cytometry; assay type: functional; how it was run: as §4
Jurkat [22] = experiment: Cell cycle arrest in human Jurkat E6-1 cells assessed as accumulation at S phase at 32 uM after 24 hrs by FACS flow cytometry; assay type: functional; how it was run: as §1
Jurkat [23] = experiment: Cell cycle arrest in human Jurkat E6-1 cells assessed as accumulation at G2/M phase at 32 uM after 24 hrs by FACS flow cytometry; assay type: functional; how it was run: as §2

CCCc1ccccc1NS(=O)(=O)c1cccc(NC(=O)NCCCCl)c1
Activity (Jurkat [1]): 43%
Activity (Jurkat [2]): 13%
pIC50 (HT-29): 4.82
pIC50 (M21 [3]): 4.64
pIC50 (MCF7): 4.74
Activity (Jurkat [4]): 44%

CCCc1ccccc1NS(=O)(=O)c1ccc(NC(=O)NCCCl)cc1
Activity (Jurkat [5]): 44%
Activity (Jurkat [6]): 28%
pIC50 (HT-29): 4.68
pIC50 (M21 [3]): 4.54
Activity (Jurkat [7]): 28%

Cc1ccccc1OS(=O)(=O)c1cccc(NC(=O)NCCCCl)c1
Activity (Jurkat [8]): 38%
Activity (Jurkat [9]): 19%
pIC50 (HT-29): 4.68
pIC50 (M21 [3]): 4.54
pIC50 (MCF7): 4.57
Activity (Jurkat [10]): 43%

O=C(NCCCCl)Nc1cccc(S(=O)(=O)Oc2ccc(O)cc2)c1
Activity (Jurkat [11]): 48%
Activity (Jurkat [12]): 9%
pIC50 (M21 [3]): 4.31
Activity (Jurkat [13]): 43%

CCCc1ccccc1OS(=O)(=O)c1cccc(NC(=O)NCCCCl)c1
Activity (Jurkat [14]): 39%
Activity (Jurkat [15]): 9%
pIC50 (HT-29): 4.85
pIC50 (M21 [3]): 4.82
pIC50 (MCF7): 4.85
Activity (Jurkat [16]): 52%

Cc1ccccc1OS(=O)(=O)c1ccc(NC(=O)NCCCCl)cc1
Activity (Jurkat [17]): 70%
Activity (Jurkat [18]): 10%
Activity (M21 [19]): Active
pIC50 (M21 [3]): 4.60
pIC50 (MCF7): 4.57
Activity (Jurkat [20]): 20%

CCNC(=O)Nc1cccc(S(=O)(=O)Oc2ccc(O)cc2)c1
Activity (Jurkat [21]): 43%
Activity (Jurkat [22]): 39%
Activity (Jurkat [23]): 18%
pIC50 (HT-29): 4.12
pIC50 (M21 [3]): 4.38
pIC50 (MCF7): 4.19
